Active and inactive are the calls of the source.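 Rule for the calls: active = fitted curve climbs past 10% caspase activation, relative to the positive control, at or below the top valid tested dose; inactive = the rest, including activity in the opposite direction.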

The first test has as its system wild-type MEF caspase-3/7 activation, CaspaseGlo luminescence, 3 h. The experiment in a line: apoptosis induction in unprimed parental MEFs – cell-based, wild-type MEF, luminescence, dry powder, set 4, counter-screen for A1 inhibitor project, dose response (AID 504353).
Conditions: not given
The method in brief:
(§1)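 Timing: 3 h compound exposure at 37 °C, 5% CO2 / Test system: wild-type MEFs, not A1-dependent / Input: 2500 cells/well / Detection: CaspaseGlo luminescence after 1 h reagent incubation, room temperature / Read-out: caspase activation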
Background: A counterscreen serves to expose hits that act by an unwanted route or on another target.
In the case of `Cc1ccc(Sc2c([N+](=O)[O-])c(=O)n(Cc3ccccc3)c3ccccc23)cc1`, the AC10 is 21.7 µM. The same measure, in the same setting: the value for `O=c1c([N+](=O)[O-])c(Cl)c2ccccc2n1Cc1ccccc1` was 3.93 µM; that for `Cn1c(=O)c([N+](=O)[O-])c(-n2cnc3ccccc32)c2ccccc21` was 26.1 µM; that for `Cn1c(=O)c([N+](=O)[O-])c(Cl)c2ccccc21` was 2.9 µM. Same read-out and setting: the value for `COCCn1c(=O)c([N+](=O)[O-])c(Sc2ccc(C)cc2)c2ccccc21` was 22 µM.

Tested on in a further test: not listed separately
The description is as above. Conditions: wild-type MEF caspase-3/7 activation, CaspaseGlo luminescence, 3 h; at 35 µM (top of the series). Summed up:
as §1
Take `CCn1c(=O)c([N+](=O)[O-])c(Sc2ccc(C)cc2)c2ccccc21`: the caspase activation is 0.55% (inactive). The same measure, in the same setting: the value for `C/C(=N\Nc1nc(N2CCCCC2)nc(N2CCCCC2)n1)c1ccc(F)cc1` was 0.729% (inactive); that for `O=C(COc1ccc(Cl)cc1Cl)NNc1nc(N2CCOCC2)nc(N2CCOCC2)n1` was 2.07% (inactive). The same measure, in the same setting: the value for `O=c1[nH]c2ccccc2c(Cl)c1[N+](=O)[O-]` was -2.56% (inactive); that for `Cc1ccc(Sc2c(Sc3ccc(C)cc3)c3ccccc3n(C)c2=O)cc1` was -0.533% (inactive). Still for that read-out and setting: the value for `COCCn1c(=O)c(Sc2ccc(C)cc2)c(Sc2ccc(C)cc2)c2ccccc21` was 0.618% (inactive); that for `COc1ccc(CCNc2nc(N3CCOCC3)nc(N3CCOCC3)n2)cc1OC` was 0.427% (inactive).
